# Ecoli tolC = growth inhibitors of E. coli BW25113 tolC mutant | 65,000 compounds, 2.2% hits | OD615 | growth inhibition, % at 10 µM (by protocol);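 active = growth inhibition at or above a cutoff equal to the mean over every tested compound plus 3 SD, cut at about 60% in these data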;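 also: growth measured after 20 h incubation at 37 °C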
#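 System: E. coli ΔtolC::kan strain BW25113; Buffer or medium: LB broth supplemented with 50 µg/mL kanamycin; Compound: 10 µM final, single dose; Incubation: bacterial growth with compound for 20 h at 37 °C; Signal: A615 absorbance measurement; Evaluation: growth inhibition in percent.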
# PostGolgi yeast = growth inhibition of a yeast mutant, post-Golgi transport screen. post-Golgi transport phenotypic cell assay. inhibition, % at 10 µM. 98,000 compounds, 0.9% hits. AID 739;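 also: yeast cells grown in 1536-well plates; yeast grown about 18 h at 30C before absorbance read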
# HePTP inhibitor = inhibitors of human HePTP phosphatase; P35236; recombinant HePTP phosphatase activity, OD absorbance; inhibition, % at 20 µM; 110,000 compounds, 0.64% hits; in the data active = inhibition above about 50%;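 also: plate controls were vehicle for no effect and reference inhibitor for full effect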
# Target sequence (P35236 whole entry, looked up): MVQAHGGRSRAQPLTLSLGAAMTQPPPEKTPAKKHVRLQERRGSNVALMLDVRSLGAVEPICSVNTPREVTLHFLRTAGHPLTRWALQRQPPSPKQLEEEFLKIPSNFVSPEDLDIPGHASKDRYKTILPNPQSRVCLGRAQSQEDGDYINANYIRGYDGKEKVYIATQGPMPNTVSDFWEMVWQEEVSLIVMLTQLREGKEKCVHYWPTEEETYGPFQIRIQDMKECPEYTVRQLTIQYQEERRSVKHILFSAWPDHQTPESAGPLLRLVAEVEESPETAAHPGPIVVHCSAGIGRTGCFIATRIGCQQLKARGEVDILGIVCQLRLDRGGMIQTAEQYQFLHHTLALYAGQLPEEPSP
# PLAP act = activators of human placental alkaline phosphatase; P05187; 96,000 compounds, 1.2% hits; purified PLAP enzyme, luminescent substrate read-out; hits give high values; activation fold at 20 µM; in the data active = activation fold above about 2
# PostGolgi ctrl = yeast control strain growth, post-Golgi counter-screen | efflux-deficient yeast background strain, growth absorbance A615, 16 h | inhibition, % at 10 µM | 98,000 compounds, 5% hits | AID 738
# Ecoli WT expand = E. coli BW25113 growth inhibition, expanded screen; OD600 absorbance; growth inhibition, % at 100 µM; 98,000 compounds, 0.15% hits; AID 710;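 active = growth inhibition above about 50% at one test dose, limit read from the data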;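 also: growth measured after 20 h incubation at 37 °C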
# Numbers without * were called inactive; x = not tested or not shown. In the library only some 5.5% were active in any assay of this set; here they are far more common. Rule as the data show it, unless noted: active = inhibition above about 30%; inactive = the rest.
SMILES,Ecoli tolC,PostGolgi yeast,HePTP inhibitor,PLAP act,PostGolgi ctrl,Ecoli WT expand
CCc1cc(C)cc(OCCNC(=O)c2ncn[nH]2)c1,15,2,15,2*,-1,-4
CC1(C)CC(=O)C2=C(C1)Oc1ncn(Cc3ccco3)c(=N)c1C2c1ccccc1 (stereo unspecified),46,2,0,1.3,34*,4
CCn1c(=O)[nH]c2cc(C(=O)N3CCN(c4ccccc4)CC3)ccc2c1=O,4,36*,-6,0.8,5,3
C=CCN1C(=O)/C(=C\c2ccc(-c3cc([N+](=O)[O-])ccc3C)o2)C(=O)NC1=S,x,x,102*,x,x,x
COc1cccc(Cn2nnc(C(=O)Nc3cc(Cl)ccc3OC)c2N)c1,11,-12,4,1,22,-7
O=c1cc(O)c2c(=O)n3c4c(cccc4c2o1)CCC3,96*,x,-6,x,x,x
CCOCCn1c(N2CCN(c3ccccc3)CC2)nc2c1c(=O)n(C)c(=O)n2C,-2,-1,-2,1.5,9,3
CC(=O)c1c(OC(=O)c2ccco2)ccc2c(C)cc(=O)oc12,x,x,2,x,x,x
COc1ccc2c(c1OC)C(=O)N(c1ccccc1O)C2=O,x,x,-12,x,x,x
CC(=O)Nc1ccc(-c2nc(-c3ccc4c(c3)C(=O)c3cc([N+](=O)[O-])ccc3-4)c(-c3ccccc3)[nH]2)cc1,x,x,9,x,x,x
O=C(C1CCCN(S(=O)(=O)c2cccc3nonc23)C1)N1CCN(c2cccc(Cl)c2)CC1 (stereo unspecified),x,1,x,1.2,45*,-11
COCCN(CCOC)c1ncnc2c1cnn2-c1ccccc1,-8,x,6,x,x,x
Oc1ccc(Br)cc1/C=N/N1CCN(Cc2ccccc2)CC1,x,-2,x,0.8,21,1
CCOC(=O)c1c(NC(=O)C(CC)Sc2nc(C)cc(C)n2)sc2c1CCCC2 (stereo unspecified),x,x,-17,x,x,x
CCC(C)NC(=O)c1c(N)n(/N=C/c2ccccn2)c2nc3ccccc3nc12 (stereo unspecified),21,1,0,1.5,37*,-17
O=[N+]([O-])c1ccc(N2CCCC2)cc1N1CCCCC1,x,x,-8,x,x,x
CC(C)c1nc(SCC(=O)N2c3ccccc3CC2C)c2ccccc2n1 (stereo unspecified),x,12,x,1.3,37*,-21
CCOc1cc(C)c(S(=O)(=O)Nc2ccc(Cl)cn2)cc1C,24,1,-3,0.9,58*,-3
CC(=O)Nc1ccc(S(=O)(=O)N2CCN(c3ccc(F)cc3)CC2)cc1,x,x,-24,x,x,x
CC1(C)Cc2c(sc3ncnc(NCc4ccccc4)c23)CO1,x,x,105*,x,x,x
COc1cc(C)nc(NC(=O)COc2ccc(Cl)cc2C)n1,16,6,-2,1.1,-4,-4
O=C(CCCC(=O)N(CC(=O)NC1CCCC1)C1CCCC1)Nc1ccccn1,-15,0,4,1.5,34*,-3
O=C(NCCO)c1cccc(Nc2nc(-c3ccccc3)c3cc(Cl)ccc3n2)c1,x,5,x,1.4,49*,3
Cc1ccc2oc(Nc3nc(C)cc(C)n3)nc2c1,10,-4,-2,2.8*,-4,-2
Cn1c(-c2ccc3c(c2)OCO3)cnc1NCc1cccc(Cl)c1,37,-3,-1,0.8,13,47
SMILES,Ecoli tolC,PostGolgi yeast,HePTP inhibitor,PLAP act,PostGolgi ctrl,Ecoli WT expand
CCCOC(=O)c1ccc(-c2c(C)noc2-c2ccc(OC)cc2O)o1,99*,4,-6,1.1,29,-6
COc1ccccc1-c1nnc2sc(-c3cc4ccccc4o3)nn12,10,-7,-5,1.1,41*,-3
O=C(CSc1nc2sc3c(c2c(=O)n1-c1ccccc1)CCCC3)NCc1ccco1,-6,-1,0,1,32*,-6
Fc1ccccc1OCCSc1nnnn1-c1ccccc1,49,9,2,0.8,21,1
O=c1c2ccccc2nc(SCc2ccccc2)n1Cc1ccco1,35,19,3,0.9,18,-9
C=CCCC(=O)Nc1nc(C)c(-c2csc(Nc3cc(OC)ccc3OC)n2)s1,x,3,x,1.3,33*,-13
Cn1cnnc1SCC(=O)Nc1ccc2nc(SCc3ccccc3F)sc2c1,x,-3,x,2*,16,-8
Cc1ccc(N2C(=O)c3n[nH]c(C)c3C2c2ccccn2)cc1 (stereo unspecified),x,1,2,1.3,13,-3
O=C(Nc1nnc(-c2ccc3c(c2)CCCC3)o1)C1COc2ccccc2O1 (stereo unspecified),100*,100*,6,1.4,72*,0

# Source: PubChem BioAssay (several laboratories)
